Screening data: PubChem, The Scripps Research Institute Molecular Screening Center
Shown are actives, neighbours in structure and some others; about 0.55% of the full set was active somewhere.
OXTR ag: activates the human oxytocin receptor; 320,000 tested, 0.32% active; activation, % at 3 µM; CHO-OTR cells, Fluo-8 calcium fluorescence; normalized: DMSO 0%, oxytocin 100%; P30559;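 active = activation above the mean of all tested compounds plus 3 SD, cutoff set per screening run, cut at about 20% in these data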;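 note: peak over basal fluorescence ratio from a 100 s FLIPR kinetic read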
Target sequence (P30559 whole entry, looked up): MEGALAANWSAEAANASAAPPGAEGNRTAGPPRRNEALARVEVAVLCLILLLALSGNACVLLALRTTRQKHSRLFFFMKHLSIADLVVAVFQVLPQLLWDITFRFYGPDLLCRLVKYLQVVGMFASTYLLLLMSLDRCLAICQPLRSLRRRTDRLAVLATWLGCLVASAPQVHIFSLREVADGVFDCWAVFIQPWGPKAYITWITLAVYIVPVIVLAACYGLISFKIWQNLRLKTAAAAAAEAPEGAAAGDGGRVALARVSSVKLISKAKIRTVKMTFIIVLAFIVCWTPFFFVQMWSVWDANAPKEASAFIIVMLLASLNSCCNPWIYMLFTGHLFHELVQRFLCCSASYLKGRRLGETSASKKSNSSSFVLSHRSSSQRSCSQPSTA
TRPN1 ag: agonists of zebrafish TRPN1 channel; HEK293 zebrafish TRPN1-YFP, Fluo-8 calcium fluorescence; 100% = response to 87 µM carbachol; activation, % at 3 µM; 220,000 tested, 0.18% active;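 active = activation above its plate's cutoff, the mean activation of test wells on that plate plus 3 SD, cut at about 19% in these data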;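 note: 0% = DMSO alone and 100% = 87 µM carbachol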
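Assay system: Zebrafish TRPN1-YFP in HEK293 cells | Incubation: Dye loading 1 h at 37 °C, then 30 min room temperature | Measured by: Kinetic Fluo-8 fluorescence, ex 470-495, em 515-575 nm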
OXTR potentiator: potentiators of human oxytocin receptor | 320,000 tested, 0.061% active | AID 2445 | CHO-OTR cells, Fluo-8 calcium fluorescence, potentiator mode; 0% = oxytocin EC15, 100% = EC100 | P30559 | activation, % at 3 µM;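 active = activation above that plate's cutoff, the mean activation of tested compounds plus 3 SD, cut at about 6.6% in these data, passing the limit was not always enough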;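 note: 100% uses oxytocin at 75 nM as the full agonist control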
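Measured by – Fluo-8 calcium dye fluorescence · Test system – human OTR in CHO cells · Dosing – one concentration, 3.0 µM compound · Controls – EC15 oxytocin alone as 0%, 75 nM oxytocin as 100% · Evaluation – normalized max/min fluorescence ratio, % activation · Timing – 6 min pre-incubation, 100 s read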
V1aR counter: V1a receptor agonism, counter-screen for OXTR agonists | P37288 | AID 2797 | activation, % at 3 µM | 320,000 tested, 0.25% active | CHO-V1R cells, Fluo-8 calcium fluorescence, agonist mode; 0% DMSO, 100% 3 nM vasopressin;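 active = activation above the mean activation of all tested compounds plus 3 SD, per screening run, cut at about 20% in these data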;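 note: signal is peak over basal fluorescence ratio across a 100 second FLIPR read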
TRPML3 ag: activates the human TRPML3 channel. Q8TDD5. HEK293 TRPML3-YFP, Fluo-8 calcium fluorescence; 100% = the carbachol control signal. activation, % at 3 µM. 220,000 tested, 0.29% active. AID 1448;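 active = activation above its plate's cutoff, the mean activation of the plate's test wells plus 3 SD, cut at about 12% in these data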;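 note: 0% = DMSO only wells and 100% = carbachol wells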
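system = HEK293 cells stably carrying human TRPML3-YFP | doses = one concentration, 3 µM nominal, 0.3% DMSO | timing = dye loading 1 h 37 °C then 30 min ambient, 125 s read | detection = Fluo-8 calcium dye fluorescence, ex 470-495, em 515-575 nm | benchmarks = high control carbachol 87 µM, low control DMSO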
OXTR pot confirm: confirmation of human oxytocin receptor potentiators. shares compounds with OXTR potentiator. CHO-OTR cells, Fluo-8 calcium fluorescence, potentiation; scaled from low-dose to maximal oxytocin. activation, % at 3 µM. 180 tested, under 10 active. AID 434985;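 active = mean percent activation over triplicates above a cutoff set from solvent-only control plates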;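 note: compounds tested in the presence of an EC15 dose of oxytocin; 0% = EC15 oxytocin with DMSO and 100% = EC100 oxytocin with DMSO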
V1R ag confirm: human V1a receptor agonism, confirmation; shares compounds with V1aR counter; CHO-V1R cells, Fluo-8 calcium fluorescence, agonist; activation, % at 3 µM; 180 tested, 20% active; AID 434964;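 active = average activation exceeds primary screen hit cutoff, cut at about 21% in these data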;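 note: peak over basal fluorescence ratio during a 100 s FLIPR read; 0% = DMSO only wells and 100% = 3 nM vasopressin wells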
OXTR counter: OXTR agonism, counter-screen for V1R agonists | shares compounds with V1aR counter | CHO-OTR cells, Fluo-8 calcium fluorescence, agonist | activation, % at 3 µM | 180 tested, 10% active;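 active = mean activation over three repeats above the cutoff from the earlier oxytocin receptor agonist screen, cut at about 20% in these data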;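 note: peak over minimum fluorescence ratio within a 100 second FLIPR read; 0% = DMSO only wells and 100% = oxytocin high control wells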
* = called active by the depositor; · = no result given.

SMILES	OXTR ag	TRPN1 ag	OXTR potentiator	V1aR counter	TRPML3 ag	OXTR pot confirm	V1R ag confirm	OXTR counter
O=C(NC(Nc1nc2ccc([N+](=O)[O-])cc2s1)(C(F)(F)F)C(F)(F)F)c1cccnc1	17	18	-12	14	10	·	·	·
Cc1ccc(/C=N/NC(=O)c2nnn(-c3nonc3N)c2-c2ccc3c(c2)OCO3)s1	12	·	-4	30*	·	·	14	3
CCc1nnc(NS(=O)(=O)c2ccc(NC(=O)c3cccc(OC)c3)cc2)s1	1	·	1	1	·	·	·	·
N#C/C(=N\Nc1ccccc1)C(N)=S	5	5	-12	8	2	·	·	·
COC(=O)C(NC(=O)c1ccccc1Cl)(Nc1ncc(S(=O)(=O)c2ccc([N+](=O)[O-])cc2)s1)C(F)(F)F (configuration not stated)	19	7	-15	28*	4	·	14	16
COC(=O)c1cc(CNC(=O)c2ccc(S(=O)(=O)N(C)c3ccccc3)cc2)ccc1OC	5	·	-7	24*	·	·	1	0
COC(=O)C/C=C/[C@@H](C)[C@@H](/C=N/OCC[C@@H]1C=C[C@H](OC(C)=O)[C@@H](COC(C)=O)O1)NS(=O)(=O)c1ccc(C)cc1	-2	1	-12	-1	-1	·	·	·
Cc1cc(C=O)c(C)n1-c1ccc(N2CCCCC2)c([N+](=O)[O-])c1	4	3	-32	7	2	·	·	·
CCc1cccc(CN2CCC(CNC(=O)Nc3ccc(Cl)cc3)CC2)c1	7	3	-12	4	2	·	·	·
CC1CCCCC1NC(=O)CCS(=O)(=O)c1cc2c(cc1Cl)NC(=O)CO2 (configuration not stated)	0	·	25*	0	·	-3	·	·
CCOC(=O)N[C@H](Cc1c[nH]c2ccccc12)C(=O)NC1CC1	1	-1	10*	0	-1	-2	·	·
CCOc1ccc(-c2c(C(=O)N/N=C/c3ccc(C)o3)nnn2-c2nonc2N)cc1	2	·	-19	1	·	·	·	·
Cc1noc(C(F)(F)F)c1C(=O)NNC(=O)c1cccc(C(F)(F)F)c1	-1	0	-3	20*	1	·	1	0
CC1=NN(c2ccccc2)C(=O)/C1=C/N(C)C	0	1	-2	-1	1	·	·	·
Cc1cc(NCc2ccccc2)nc2ccccc12	17	4	-35	32*	3	·	14	1
CC1CC(C)CN(C(=O)COC(=O)c2nn(C)c(=O)c3ccccc23)C1 (configuration not stated)	1	·	-6	1	·	·	·	·
CC1CCCC(NC(=O)COC(=O)c2ccccc2NC(=O)c2ccco2)C1C (configuration not stated)	0	-2	10*	-1	0	-4	·	·
Cc1cc(C)c(C#N)c(Nc2cccc(C)c2C)n1	-2	·	-5	-1	·	·	·	·
CN(C(=O)c1ccc(NC(=O)Cc2cccc([N+](=O)[O-])c2)cc1)C1CC1	1	·	-7	1	·	·	·	·
COc1ccccc1-c1ccc(/C=C2/C=C(C)OC2=O)o1	1	0	-15	1	1	·	·	·
COc1ccc(/C=N/NC(=O)c2nnn(-c3nonc3N)c2-c2cccc(OC)c2)cc1	16	·	-5	26*	·	·	25*	25*
CCN1C(=S)SC(=O)C1=C1C=C(C)N(Cc2ccco2)C(C)=C1	19	8	-25	24*	6	·	23*	18
CCN1CCCC1CNC(=O)C(=O)Nc1cccc(OC)c1 (configuration not stated)	2	1	13*	1	0	-4	·	·
CC1(CCc2ccc3c(c2)OCO3)NCCc2c1[nH]c1ccccc21 (configuration not stated)	16	·	-16	30*	·	·	10	22*
CC(C)Cn1c(-c2ccc(Br)cc2)c[nH]c1=S	8	-4	-24	35*	-1	·	0	-1
SMILES	OXTR ag	TRPN1 ag	OXTR potentiator	V1aR counter	TRPML3 ag	OXTR pot confirm	V1R ag confirm	OXTR counter
O=c1c(O)c(-c2ccc(O)c(O)c2)oc2cc(O)cc(O)c12	1	·	21*	1	·	7.2*	·	·
N#C/C(=C(/O)CSc1ccccn1)c1nc2ccccc2s1	14	7	-15	27*	2	·	2	1
Cc1ccc2cc(/C=N/NC(=O)CN3CCCCC3)c(Cl)nc2c1	0	0	-7	1	1	·	·	·
CC(C)CC1NC(=O)c2cc(Cl)ccc2-n2c1nc1cc(F)ccc1c2=O (configuration not stated)	-3	·	15*	-1	·	3	·	·
O=C1c2ccccc2C(=O)N1CCC#Cc1ccc2cc(CCCO)oc(=O)c2c1	15	·	-11	26*	·	·	9	8
Cc1cc(C(C)(C)C)oc1C(=O)N(CC(=O)NC1CCCC1)c1ccc(F)cc1	0	5	-8	4	4	·	·	·
CCOc1ccc(-c2c(C(=O)N/N=C/c3ccc(O)cc3)nnn2-c2nonc2N)cc1	0	1	9.6*	0	1	2	·	·
Brc1ccc(C2Nc3cccc4cccc(c34)N2)s1	0	-1	4	0	0	·	·	·
O=C(Cn1cc([N+](=O)[O-])ccc1=O)NCc1ccc(Cl)cc1Cl	0	·	-4	4	·	·	·	·
CCOc1ccc(C(=O)Nc2nnc(SCC(=O)NCC3CCCO3)s2)cc1OCC (configuration not stated)	1	·	11*	1	·	0	·	·
COc1ccccc1OCCNC(=O)c1cc(=O)[nH]c2ccccc12	0	2	9.1*	0	1	-2	·	·
CCN1CCCC1CNCc1cc(OC)c(OC)c(OC)c1 (configuration not stated)	3	2	13*	2	0	-5	·	·
Cc1cccc(CS(=O)(=O)Cc2ccc(C(=O)NCc3cccs3)o2)c1	1	0	-13	5	-1	·	·	·
CC1=NN2C(=N)/C(=C\c3cc(C)n(-c4ccccc4)c3C)C(=O)N=C2S1	0	1	-11	0	1	·	·	·
CCOC(=O)c1c(C)nc2c(c1-c1cc(OC)c(OC)c(OC)c1)C(=O)c1ccccc1-2	-2	-2	11*	-1	0	-8	·	·
Cc1nc(C)c(C(=O)N2CCCC(C(=O)c3ccc(Cl)cc3C)C2)s1 (configuration not stated)	2	·	-7	3	·	·	·	·
COc1ccc(N=C2NC(=O)S/C2=C\c2ccc(N(C)C)cc2)cc1	18	8	-24	21*	3	·	26*	20*
NC(=O)C1(N2CCCCC2)CCN(C(=S)Nc2ccc(F)c(Cl)c2)CC1	7	4	-8	4	1	·	·	·
O=C(c1ccccc1NS(=O)(=O)c1ccc(F)cc1)N1CCc2ccccc21	-2	-1	-5	24*	0	·	4	0
